An excerpt weighted towards active compounds, which were near 3.6% of everything screened.
NadD inh: inhibitors of Staphylococcus aureus NadD. purified NadD enzyme, colorimetric absorbance read-out. 360,000 compounds, 0.78% hits. inhibition, % at 20 µM; in the data active = inhibition above about 26%
GRIN3A LBD mod: NR3A (human) ligand-binding domain modulation. NR3A LBD differential scanning fluorimetry, Tm shift; 0% = protein alone, 100% = glycine-bound protein. Tm shift relative to glycine control, % at 25 µM. 340,000 compounds, 2.5% hits. AID 1259313;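 active = melting temperature shift of at least 10% of the positive control shift, at one fixed dose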
UCH37 inh: inhibitors of human deubiquitinating enzyme UCH37; 330,000 compounds, 0.33% hits; Q9Y5K5; inhibition, % (test concentration not listed); purified proteasome/UCH37, Ub-AMC cleavage fluorescence; AID 588478;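 active = mean inhibition over replicate wells above about 20%, limit read from the data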
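Material: human UCH37 enzyme supplied as purified proteasome complex / Amount: 0.15 nM proteasome as dispensed / Buffer or medium: pH 7.4 Tris-HCl (50 mM) with ovalbumin, ATP-MgCl2, DTT / Times: preincubation 30 min, reaction 25 min, room temperature / Technique: AMC fluorescence from Ub-AMC cleavage, excitation 355 nm, emission 460 nm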
ATG4B inhibitor: inhibitors of human ATG4B cysteine protease | 340,000 compounds, 0.51% hits | inhibition, % at 8.33 µM | Q9Y4P1 | ATG4B cleavage of LC3-PLA2, NBD-HPC fluorescence, 1 h; in the data active = inhibition above about 40%
SENP1 FRET inh: SENP1 (human) catalytic domain inhibition. Q9P0U3. recombinant SENP1 catalytic domain, CyPet-SUMO1-YPet FRET cleavage. inhibition, % at 10 µM. 360,000 compounds, 0.21% hits. AID 624204;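 active = inhibition at least 30% at 10 µM, raw YFP signal under a set limit, fluorescence ratio 0.5 to 1.5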
Target sequence (Q9P0U3 419-644 limits assumed): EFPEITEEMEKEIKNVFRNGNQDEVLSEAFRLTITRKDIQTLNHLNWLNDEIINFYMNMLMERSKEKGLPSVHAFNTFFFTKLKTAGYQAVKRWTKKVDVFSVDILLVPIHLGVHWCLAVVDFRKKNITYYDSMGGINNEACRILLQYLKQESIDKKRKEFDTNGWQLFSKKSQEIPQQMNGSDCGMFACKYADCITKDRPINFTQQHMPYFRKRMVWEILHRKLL
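Controls: no-enzyme wells low, DMSO-plus-enzyme wells high control. Test system: human recombinant His6-tagged SENP1 catalytic domain enzyme. Reagent: SFCypet-SUMO1-SFYpet FRET protein substrate, 25 nM final. Doses: one dose per compound, 10 µM, 0.5% DMSO. Detection: FRET, CFP and YFP emission. Timing: 50 min reaction at room temperature.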
ATG4B confirm: ATG4B (human) inhibition, single-dose confirmed; shares compounds with ATG4B inhibitor; ATG4B protease fluorescent substrate cleavage assay; inhibition, % at 8.33 µM; 320 compounds, 92% hits; in the data active = inhibition above about 39%
PLA2 counter: inhibits human PLA2, flagging false ATG4B inhibitors; shares compounds with ATG4B inhibitor; purified PLA2, NBD-C6-HPC fluorescence, 45 min; 1,600 compounds, 66% hits; inhibition, % at 8.33 µM; AID 588402; in the data active = inhibition above about 50%
Target sequence (P04054 whole entry, looked up): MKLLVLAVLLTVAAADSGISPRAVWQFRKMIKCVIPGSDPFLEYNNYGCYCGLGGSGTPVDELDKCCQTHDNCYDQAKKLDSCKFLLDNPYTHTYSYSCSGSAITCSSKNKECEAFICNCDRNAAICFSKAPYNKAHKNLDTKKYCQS
A number is an active result; i = inactive; nt = no result shown.

SMILES	NadD inh	GRIN3A LBD mod	UCH37 inh	ATG4B inhibitor	SENP1 FRET inh	PLA2 counter	others
O=C1NC(=O)/C(=C\c2ccccc2OCc2ccccc2)S1	i	i	i	46.7	i	i	ATG4B confirm=59.0
O=C(NN=Cc1cccnc1)c1ccc(S(=O)(=O)N2CCCCCC2)cc1	nt	nt	i	nt	nt	nt
Cc1cc(NS(=O)(=O)c2ccc(Nc3nc(-c4ccc(C)c(C)c4)cs3)cc2)no1	i	16	i	44	i	i	ATG4B confirm=71
CC1CCCN(C(=O)c2ccc3c(c2NCCO)C(=O)c2ccccc2C3=O)C1 (configuration not stated)	i	i	i	i	i	nt
COc1ccc(C)cc1S(=O)(=O)N(CC(=O)Nc1cccc([N+](=O)[O-])c1)c1ccccc1	i	i	i	83.7	i	90.2
O=C(CNS(=O)(=O)c1ccccc1)NN=Cc1ccc(O)cc1	nt	nt	i	nt	nt	nt
CCCCOc1ccc(C(=O)Nc2cc(C)c(OCC(=O)N3CCOCC3)c(C)c2)cc1	i	i	i	i	i	nt
O=C(Nc1cccc(Cl)c1N1CCCCC1)c1ccc2c(c1)OCCO2	i	i	i	i	i	nt
COC(=O)c1ccc(COc2ccc(C=NNC(N)=S)cc2)o1	nt	nt	i	nt	nt	nt
CCCCCCCCCCCCCCCCn1cc[n+](C)c1	i	i	75.9	48.5	i	i	ATG4B confirm=49.9
CCCCCC(=O)ON=C(C)c1ccn(S(=O)(=O)c2ccccc2)c1	nt	nt	i	nt	nt	nt
Nc1nonc1-n1nnc(C(=O)NN=Cc2ccccc2O)c1CN1CCCC1	nt	nt	i	nt	nt	nt
Cc1ccccc1Oc1nc2c(C)cccn2c(=O)c1/C=C(\C#N)C(=O)Nc1c(C)n(C)n(-c2ccccc2)c1=O	i	i	i	52.5	i	66.5
CC(=NNC(=O)c1cc(-c2cccc([N+](=O)[O-])c2)n[nH]1)c1cccc(O)c1	nt	nt	i	nt	nt	nt
CCC1=NN(C(=O)c2cccc([N+](=O)[O-])c2)C(O)(c2ccc(C)cc2)C1 (configuration not stated)	i	i	i	54	i	60
Cc1ccc(NC(=O)C2CCCN(c3ncnc4c3nc3n4CCCCC3)C2)cc1Cl (configuration not stated)	i	i	i	i	i	nt
COc1cc2c(cc1NC(=O)COC(=O)[C@@H](NS(=O)(=O)c1cccc(Cl)c1)C(C)C)oc1ccccc12	i	i	i	47	i	63
O=C(Nc1nc(-c2ccccc2)cs1)c1ccccc1NS(=O)(=O)c1ccc(F)cc1	i	31.6	i	53.6	i	62.4
COC(=O)c1sc2nc3c(c(-c4cccs4)c2c1N)CCCC3	i	i	i	i	i	nt
Fc1ccc(CNC(=S)NCc2ccc(F)cc2)cc1	i	i	i	41.5	i	i	ATG4B confirm=69.1
O=C(NC(=S)N(Cc1ccccc1)Cc1ccccc1)C1CCCCC1	i	i	i	i	i	nt
O=C(Nc1ccccc1)c1nc[nH]c1C(=O)NCCCCNC(=O)c1[nH]cnc1C(=O)Nc1ccccc1	i	i	i	i	i	nt
Cc1ccccc1N=Nc1c(N)n[nH]c1N	i	i	i	i	i	nt
Cc1sc2nc(C3CC3)nc(N3CCN(C(=O)c4ccc(Cl)cc4)CC3)c2c1C	i	i	i	50	i	69
Cc1ccc(NC(=O)C2CCN(c3ncnc4c3nc3n4CCCCC3)CC2)cc1Cl	i	i	i	60	i	69
SMILES	NadD inh	GRIN3A LBD mod	UCH37 inh	ATG4B inhibitor	SENP1 FRET inh	PLA2 counter	others
COc1ccccc1-c1cn[nH]c1-c1ccc(OCc2ccc([N+](=O)[O-])cc2)cc1O	i	i	i	i	i	nt
C=CCOC(=O)c1cc(-c2ccc(/C=C3\C(=O)NC(=O)C(C#N)=C3C)o2)ccc1Cl	69	i	i	70	i	i
CC1CCN(C(C)C(=O)Nc2ccccc2-c2ccccc2)CC1 (configuration not stated)	i	i	i	42.8	i	53.0
Cc1ccc(S(=O)(=O)NN=Cc2c(C)nn(-c3ccccc3)c2C)cc1	nt	nt	i	nt	nt	nt
CCOc1ccc(C2=NNC(c3cccs3)=Nc3ccc(OC)cc32)cc1	i	i	i	58.7	i	72.7
C/C(=N\NC(=O)c1ccc(OC2CCCC2)cc1)c1ccc(O)cc1	i	i	nt	41	i	i
COCCn1c(C)cc(C2=NNC(=Nc3ccc(OC)cc3)SC2)c1C	i	i	i	i	i	nt
N#CC(=NNc1ccc(F)cc1)C(=N)N1CCCCC1	nt	nt	i	nt	nt	nt
O=c1c2ccccc2nc(COc2ccccc2)n1N=Cc1cc([N+](=O)[O-])ccc1O	nt	nt	i	nt	nt	nt

Assay outcomes: PubChem, several laboratories
